Calls of active or inactive are those of the source.
Experiments:
Type in all cases: functional, organism-based
Candida albicans = assay: Antifungal activity against Candida albicans at 1 mM by almar blue dye reduction assay
Summary of the method: (§1)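 Single-point primary screen at 1 mM using Alamar Blue dye reduction as the growth read-out.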

Pseudomonas aeruginosa = assay: Antibacterial activity against Pseudomonas aeruginosa at 1 mM by almar blue dye reduction assay; summary of the method: as §1
Staphylococcus aureus = assay: Antibacterial activity against Staphylococcus aureus at 1 mM by almar blue dye reduction assay; summary of the method: as §1
Saccharomyces cerevisiae = assay: Antifungal activity against Saccharomyces cerevisiae at 1 mM by almar blue dye reduction assay; summary of the method: as §1
Escherichia coli = assay: Antibacterial activity against Escherichia coli at 1 mM by almar blue dye reduction assay; summary of the method: as §1
Bacillus subtilis = assay: Antibacterial activity against Bacillus subtilis at 1 mM by almar blue dye reduction assay; summary of the method: as §1
Bacillus anthracis = assay: Antibacterial activity against Bacillus anthracis at 1mM by almar blue dye reduction assay
Bacillus cereus = assay: Antibacterial activity against Bacillus cereus at 1 mM by almar blue dye reduction assay; summary of the method: as §1
Cryptococcus neoformans = assay: Antifungal activity against Cryptococcus neoformans at 1 mM by almar blue dye reduction assay; summary of the method: as §1

Measured: Activity

C[C@H](C[C@@H]1CC[C@H]([C@@H](C)C(=O)N2CCN(CC3CCCO3)CC2)O1)n1cc(C#Cc2ccccn2)nn1 (some centres not stated)
inactive: all assays above

COc1cccc(OCC#Cc2cn([C@H](C)C[C@@H]3CC[C@H]([C@@H](C)C(=O)N(C)Cc4ccccc4)O3)nn2)c1OC
inactive: all assays above

CCN(CC)C(=O)[C@H](C)[C@H]1CC[C@@H](C[C@@H](C)n2cc(C#CCN(C)CCc3ccccc3)nn2)O1
inactive: all assays above

COCC#Cc1cn([C@H](C)C[C@@H]2CC[C@H]([C@@H](C)C(=O)N3CCCC3)O2)nn1
inactive: all assays above

CC(C)NC(=O)[C@H](C)[C@H]1CC[C@@H](C[C@@H](C)n2cc(C#CCOc3cccc(-c4ccccc4)c3)nn2)O1
inactive: all assays above

CCN(CC)C(=O)[C@H](C)[C@H]1CC[C@@H](C[C@@H](C)n2cc(C#CC3=CCCCC3)nn2)O1
inactive: all assays above

C[C@H](C[C@@H]1CC[C@H]([C@@H](C)C(=O)N2CCN(CC3CCCO3)CC2)O1)n1cc(C#CCOc2ccccc2)nn1 (some centres not stated)
inactive: all assays above

C[C@H](C[C@@H]1CC[C@H]([C@@H](C)C(=O)N2CCCC2)O1)n1cc(C#Cc2cccc3ccccc23)nn1
inactive: all assays above

CCCCCC#Cc1cn([C@H](C)C[C@@H]2CC[C@H]([C@@H](C)C(=O)N3CCCC3)O2)nn1
inactive: all assays above

C[C@H](C[C@@H]1CC[C@H]([C@@H](C)C(=O)N(C)Cc2ccccc2)O1)n1cc(C#Cc2cccc3ccccc23)nn1
inactive: all assays above

CC(C)NC(=O)[C@H](C)[C@H]1CC[C@@H](C[C@@H](C)n2cc(C#Cc3ccc(C(F)(F)F)cc3)nn2)O1
inactive: all assays above

CCOC(=O)C#Cc1cn([C@H](C)CC2CCC([C@@H](C)C(=O)N(C)Cc3ccccc3)O2)nn1 (single isomer, unassigned)
inactive: all assays above

CC(C)NC(=O)[C@H](C)[C@H]1CC[C@@H](C[C@@H](C)n2cc(C#CCN(C)CCc3ccccc3)nn2)O1
inactive: all assays above

CC(C)NC(=O)[C@H](C)[C@H]1CC[C@@H](C[C@@H](C)n2cc(C#CCOc3ccc(Br)cc3)nn2)O1
inactive: all assays above

CC(C)CC#Cc1cn([C@H](C)C[C@@H]2CC[C@H]([C@@H](C)C(=O)N3CCCC3)O2)nn1
inactive: all assays above

CC(C)NC(=O)[C@H](C)C1CCC(C[C@@H](C)n2cc(C#CCNC(=O)OCc3ccccc3)nn2)O1 (single isomer, unassigned)
inactive: all assays above

COCCNCC#Cc1cn([C@H](C)C[C@@H]2CC[C@H]([C@@H](C)C(=O)N3CCCC3)O2)nn1
inactive: all assays above

COCCNCC#Cc1cn([C@H](C)C[C@@H]2CC[C@H]([C@@H](C)C(=O)N(C)Cc3ccccc3)O2)nn1
inactive: all assays above

C[C@H](C[C@@H]1CC[C@H]([C@@H](C)C(=O)N2CCCC2)O1)n1cc(C#CCN2CCC(c3ccccc3)CC2)nn1
inactive: all assays above

CCN(CC)C(=O)[C@H](C)[C@H]1CC[C@@H](C[C@@H](C)n2cc(C#CCC(C)C)nn2)O1
inactive: all assays above

CCN(CC)C(=O)[C@H](C)[C@H]1CC[C@@H](C[C@@H](C)n2cc(C#CCN3CCC(c4ccccc4)CC3)nn2)O1
inactive: all assays above

C[C@H](C[C@@H]1CC[C@H]([C@@H](C)C(=O)N2CCCC2)O1)n1cc(C#Cc2ccc(C(F)(F)F)cc2)nn1
inactive: all assays above

COCCNCC#Cc1cn([C@H](C)C[C@@H]2CC[C@H]([C@@H](C)C(=O)NC(C)C)O2)nn1
inactive: all assays above

Reference: ChEMBL document CHEMBL1155099, “Natural products in parallel synthesis: triazole libraries of nonactic acid” (2008)
